Screens deposited in PubChem by several laboratories.
SR-BI uptake up = activators of SR-BI mediated HDL lipid uptake. CHO ldlA[mSR-BI] cells, DiI-HDL uptake fluorescence, 3 h; 100 = double the neutral-control signal. activation, % at 12.5 µM. 320,000 compounds, 0.096% hits;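 active means mean replicate activation of at least 60% and every replicate at or above 60%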;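 further: 0% = median plate neutral-control signal and 100% = twice that signal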
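Assay system: CHO ldlA[mSR-BI] cells, LDL receptor-null, SR-BI overexpressing; medium: Ham's F12 with 0.5% BSA, HEPES 25 mM, pH 7.4; also added: DiI-HDL 10 µg/mL; timing: 3 h uptake period with compound, 37 °C; signal: DiI fluorescence, bottom read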
Vif inh = inhibitors of HIV Vif | HEK293T cells, Vif self-association by quenched fluorescence, imaging, 24 h | inhibition, % at 7.49 µM | 340,000 compounds, 0.35% hits; in the data active means inhibition above about 50%, passing the limit was not always enough
SR-BI DiI inh = inhibitors of mouse SR-BI mediated HDL lipid uptake; ldlA[mSR-BI] CHO cells, DiI-HDL uptake fluorescence, 3 h; inhibition, % at 12.5 µM; 320,000 compounds, 0.96% hits; AID 488896;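 active means mean replicate inhibition of at least 70% and a set share of replicates each scoring 70 or more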;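 further: 0% = median of neutral control wells and 100% = median of positive control wells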
Target sequence (Q61009 whole entry, looked up): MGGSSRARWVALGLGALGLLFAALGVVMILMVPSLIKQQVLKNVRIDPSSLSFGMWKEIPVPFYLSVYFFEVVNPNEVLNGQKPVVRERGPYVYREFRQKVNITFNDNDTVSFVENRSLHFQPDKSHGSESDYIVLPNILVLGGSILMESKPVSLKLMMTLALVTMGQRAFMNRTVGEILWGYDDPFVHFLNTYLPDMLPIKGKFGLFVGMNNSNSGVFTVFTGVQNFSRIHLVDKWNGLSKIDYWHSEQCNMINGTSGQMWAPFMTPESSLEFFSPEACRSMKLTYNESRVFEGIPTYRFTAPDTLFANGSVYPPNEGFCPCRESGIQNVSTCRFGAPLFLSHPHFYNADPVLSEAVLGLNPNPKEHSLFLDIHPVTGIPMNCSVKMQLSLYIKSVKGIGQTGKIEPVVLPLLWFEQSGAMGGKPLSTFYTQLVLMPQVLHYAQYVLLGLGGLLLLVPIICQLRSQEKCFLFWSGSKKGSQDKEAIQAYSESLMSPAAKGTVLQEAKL
H9c2 TAG inh = reduces triacylglycerol accumulation in H9c2 cells; AID 651582; Nile Red lipid (TAG) fluorescence; cells loaded with 200 µM oleic acid; 230,000 compounds, 0.66% hits; inhibition, % at 12.5 µM;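 active means pattern-corrected inhibition of lipid staining of at least 50% with the nuclear-stain viability signal not falling by more than 50%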;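 further: 0% = DMSO wells and 100% = triacsin C control wells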
SMARCA2 activ = SMARCA2 function activation, primary screen. 370,000 compounds, 1% hits. activation, % at 9.1 µM. AID 652017. MG213 cells, MMTV-luciferase reporter, dexamethasone, overnight; in the data active means activation above about 7.8%;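 further: 0% = vehicle wells and 100% = reference activator wells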
Starred values were filed as active, the others as inactive; ? = inconclusive; / = no result given; ! = not active in a repeat. This is a sample that favours compounds with a hit; in the whole collection about 2.5% have one here.

SMILES	SR-BI uptake up	Vif inh	SR-BI DiI inh	H9c2 TAG inh	SMARCA2 activ
CC(C)(C)c1ccc(-c2nnc(SCC(=O)c3ccc([N+](=O)[O-])cc3)n2-c2ccc(Cl)cc2)cc1	/	/	/	/	1
CCCCc1ccc(-c2csc(/C(C#N)=C\c3ccco3)n2)cc1	-18	51*	18	-9	1
Cc1ccc(-n2c(SCC(=O)c3ccc4c(c3)OCO4)nc3ccccc3c2=O)cc1	/	/	/	/	-3
CN1C2=N[C@H](c3ccccc3)CC(=O)N2/C(=C\c2ccccc2)C1Cc1ccccc1 (stereo partly specified)	/	/	/	/	-3
Cc1cc(-c2nnc(SCC(=O)Nc3ccccc3F)n2N)n[nH]1	20	-4	-20	/	-1
OCC1OC(n2cnc3c(NC4CCCCC4)ncnc32)C(O)C1O (stereo unspecified)	20	41	-20	/	1
CCc1nc2c(OCc3ccc(F)c(F)c3)cccn2c1N(C)C(=O)c1ccc(OC)cc1	/	-2	/	-14	-5
N#C/C(=C/c1cn(-c2ccccc2)nc1-c1cccc(OCc2ccccc2)c1)C(=O)NCCCn1ccnc1	84*	8	-84	/	-4
C[C@@H]1C[C@H]2O[C@@H]2/C=C\C=C\C(=O)Cc2cc(O)cc(O)c2C(=O)O1	/	/	/	/	-7
COc1ccc(C(=O)NCC(=O)N/N=C/C=C/c2ccccc2)cc1OC	-83	-1	83*	-2	1
CCc1ccc(-c2nc(CCl)cs2)cc1	7	100*	-7	1	4
Cc1nn(-c2ccccc2)c2sc(C(=O)N3CCN(S(=O)(=O)c4ccc(Br)s4)CC3)cc12	/	/	/	/	-2
O=C(N/N=C/c1ccncc1)c1ccccn1	30	-7	-30	/	3
COCCCNC(=O)c1cc2c(-c3ccc(Cl)cc3)nn(C)c2s1	-77	-9	77*	43	-1
CC(=O)N1N=C(c2cccc(NS(C)(=O)=O)c2)CC1c1cccs1 (stereo unspecified)	2	-5	-2	-2	7.9*
C[C@H](O)[C@@H]1C(=O)N2CCc3c([nH]c4cccc(-c5ccccc5)c34)[C@@H]2C[C@@H]1N(C)C(=O)NC1CCCCC1	/	/	/	/	-7
Cc1cc2ccccn2c1C(=O)c1cc([N+](=O)[O-])cc([N+](=O)[O-])c1	-83	1	82*	-9	0
COc1ccc(C(=O)NC2CCN(CC(=O)Nc3cccc(C)c3)CC2)cc1OC	-80	-14	80*	9	-3
N#Cc1ccccc1NC(=O)CNc1ccccc1N1CCCCC1	-81	-5	81*	5	-5
CCOC(=O)N(C)C[C@@H]1OCc2cn(nn2)CCCC(=O)N([C@H](C)CO)C[C@H]1C	/	/	/	/	-3
Cc1ccc2oc(-c3ccc(NC(=O)CC(C)C)cc3)nc2c1	-44	-7	44	/	0
Cc1ccc(-c2nn3c(C)nnc3s2)cc1NC(=O)c1ccc(Br)o1	-38	0	38	-2	1
COc1ccc(CN2CCC(C(=O)NC(C)c3cccc4ccccc34)CC2)cc1 (stereo unspecified)	/	/	/	12	/
CC(C)NC1CCC(Nc2ccnc3cc(Cl)ccc23)CC1 (stereo unspecified)	12	-6	-12	-14	3
COc1cccc(C(=O)NN/C(C)=C/C(=O)C(F)(F)C(F)(F)C(F)(F)F)c1	-26	-12	26	/	9.5*
SMILES	SR-BI uptake up	Vif inh	SR-BI DiI inh	H9c2 TAG inh	SMARCA2 activ
CCc1nnc(NC(=O)c2ccc(S(=O)(=O)N3CCCC(C)C3)cc2)s1 (stereo unspecified)	-7	4	7	/	0
CCOC(=O)c1c(NC(=O)Nc2ccccc2)sc(C)c1C	-85	-14	85*	26	-3
O=C(NCc1ccccc1Cl)C1CCCN(c2ncccn2)C1 (stereo unspecified)	/	/	/	/	-1
CC1CCc2c(nc3ncnn3c2NCCc2ccccc2F)C1 (stereo unspecified)	-73	-8	73*	-20	-4
O=C(Nc1ccc(N2CCN(C(=O)c3ccco3)CC2)cc1)c1ccc([N+](=O)[O-])cc1Cl	-59	-9	59	8	-2
O=C(c1cc(=O)[nH]c2ccccc12)N1CCN(c2ccc([N+](=O)[O-])cc2)CC1	/	1	/	-5	-2
O=C(COc1ccc(Cl)cc1Cl)N1CCCN(C(=O)COc2ccc(Cl)cc2Cl)CC1	-85	-7	85*	14	-5
C[C@@H]1CN(c2ccc(N3CCNC[C@H]3C)cc2C#N)C[C@H](C)O1	/	/	/	/	1
Cn1c(=O)c2c(nc(NCC3CCCC(CN)C3)n2Cc2ccc(Cl)cc2Cl)n(C)c1=O (stereo unspecified)	4	51*	-4	/	-5
COc1ccc(Br)cc1C(=O)Nc1cccc(C)c1	-75	3	75*	2	-3
CC(=C1C(=O)c2ccccc2C1=O)N1CCc2ccccc2C1	-5	-9	5	/	7.9*
Cc1c(NC(=O)/C(C#N)=C/c2ccc(-c3ccc(Cl)c(Cl)c3)o2)c(=O)n(-c2ccccc2)n1C	-74	5	74*	/	-2
CC1(Cc2cc(Cl)ccc2C(F)(F)F)C(=O)Nc2ccc(S(=O)(=O)NC3CCCCC3)cc21 (stereo unspecified)	/	70*	/	2	-5
COc1cccc(CNC(=O)[C@H]2CCCN2C(=O)[C@H]2CCCN2C(=O)OC(C)(C)C)c1	/	/	/	/	0
Cc1cc(Cl)n2c(nc3cc(F)c(F)cc32)c1C#N	-11	77*	11	88	4
Cc1ccc(N(C(=O)c2csnn2)C(C(=O)NC2CCCC2)c2ccccn2)cc1 (stereo unspecified)	/	56*	/	/	0
CC1CCN(c2oc(-c3ccc(F)cc3)nc2C#N)CC1	-22	3	22	/	7.8*
Cc1nc(SCCc2ccccc2)[nH]c(=O)c1C	8	0	-8	/	/
Oc1cc(-c2cccnc2)cc2cccnc12	18	-3	-18	56*	0
CC1(C)c2ccccc2C(=O)c2ccccc21	-19	17	19	-3	1
c1ccc(-c2nc3cc4ccccc4cc3[nH]2)nc1	-2	-10	2	-11	5
COc1cc(C(=O)Nc2sc3c(c2C(=O)O)CCC(C)C3)cc(OC)c1OC (stereo unspecified)	19	122*	-19	/	-4
O=C(O)c1ccc(N/N=C/c2ccc(-c3ccc(Cl)cc3Cl)o2)cc1	/	18	/	53*	1
COc1ccc(-c2sc3ccc(N4CCOCC4)cc3c2C#Cc2ccsc2)cc1	-90	2	90*	17	3
C[C@@H]1CN(C(=O)OC(C)(C)C)CCN1c1ccc(N2CC[C@@H](O)C2)c(C#N)c1	/	/	/	/	-1
Cc1ccc(F)cc1NC(=O)CCc1c(C)nn(-c2ccc(N3CCCCC3)nn2)c1C	-81	?	81*	/	0
